Data as given in ChEMBL document CHEMBL5331102, “Novel S1R agonists counteracting NMDA excitotoxicity and oxidative stress: A step forward in the discovery of neuroprotective agents” (Eur J Med Chem, 2023).
Converted amounts (≈) assume the structure as drawn. The source made the active and inactive calls. No cut-off for these calls is given here.

How the values were obtained:
[1] = molecular target: Sigma non-opioid intracellular receptor 1 (Homo sapiens, UniProt Q99720); experiment: Displacement of [3H]-(+)-pentazocine from sigma 1 receptor (unknown origin) at 25 nM by scintillation counting analysis; details: filed as agonist
Method in brief: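 Single-concentration screen at 25 nM test compound against [3H](+)pentazocine (15 nM) at S1R; scintillation counting; result given as % inhibition of control specific binding, i.e. 100 minus measured/control specific binding ×100.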

[2] = Thermodynamic solubility of the compound in HC1/KCl buffer at pH 1.2 incubated for 24 hrs; format: physicochemical; details: HCl/KCl buffer, read-out: Therm_solubility
Method in brief: (§1)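 10 mM DMSO stock diluted 1:100 into buffer (HCl/KCl pH 1.2; KH2PO4/NaOH pH 6.8; KH2PO4/Na2HPO4 pH 7.4), 1% v/v DMSO final; shaken 24 h at 1200 rpm, filtered through 0.45 μm polycarbonate membrane, filtrate diluted 1:1 with MeOH and analysed.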

[3] = system: SH-SY5Y; experiment: Neuroprotective activity in human SH-SY5Y cells assessed as prevention of rotenone induced cell damage by measuring cell viability at 1 uM incubated for 24 hrs in presence of rotenone by MTT assay; format: functional
Method in brief: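 SH-SY5Y cells co-exposed 24 h at 37 °C to rotenone 25 μM and compound at 1.0 or 5.0 μM in 2% FBS medium; viability by MTT, mean ± SD of three independent experiments.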

[4] = Lipophilicity, logP of the compound; format: physicochemical; details: octanol/water
[5] = molecular target: Sigma intracellular receptor 2 (Homo sapiens, UniProt Q5BJF2); experiment: Displacement of [3H]DTG from sigma 2 receptor (unknown origin) assessed as inhibition constant by scintillation counting analysis
Method in brief: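 Radioligand displacement at S1R with [3H](+)pentazocine (15 nM) and at S2R with [3H]DTG (25 nM); S2R assay includes 1 μM cold (+)pentazocine to mask S1R sites. Bound radioactivity counted by scintillation. IC50 and Hill slope from non-linear Hill fit of competition curves; Ki by Cheng–Prusoff using radioligand concentration and KD from Scatchard plot.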

[6] = Toxicity in Zebrafish embryos assessed as normal and vital phenotype at 0.1 to 1 uM incubated for 5 days by Teratogenic test; parameters: species or system Danio rerio, Embryo; details: in vivo, 120 h, dose 0.1-1 µM, time 5 day
Method in brief: (§2)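 Tg(GFAP:GFP) zebrafish embryos, 8 per group, exposed from 1 h post-fertilization to increasing compound concentrations at 28 °C for about 5 days without medium change; mortality, developmental defects and morphology score assessed at 5 dpf.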

[7] = Toxicity in Zebrafish embryos assessed as variation in embryo morphology score at 1 uM incubated for 5 days by Teratogenic test; parameters: species or system Danio rerio; details: in vivo, 120 h, time 5 day; method in brief: as §2
[8] = Dissociation constant, pKa of the compound; format: physicochemical
[9] = system: PC-12; experiment: Neuroprotective activity in rat PC12 cells assessed as induction of NGF-mediated neurite outgrowth at 0.1 to 5 uM by neurite outgrowth assay; format: functional, cell-based; details: dose 0.1-5 µM
Method in brief: (§3)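 PC12 cells stimulated with NGF (2.5 nM) and treated with compound up to 5 μM, alone or after pre-treatment with S1R antagonist NE-100 (3 μM); read-out is percentage of cells bearing neurite sprouts; mean ± SEM of three independent experiments.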

[10] = system: SH-SY5Y; experiment: Neuroprotective activity in human SH-SY5Y cells assessed as prevention of rotenone induced cell damage by measuring cell viability at 1 uM preincubated with PB212 for 1hrs followed by compound addition in presence of rotenone and measured after 24 hrs by MTT assay; format: functional, cell-based
Method in brief: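 SH-SY5Y cells pre-incubated 1 h with S1R antagonist PB212 (5 μM), then treated with compound (1 or 5 μM) plus PB212 (5 μM) and either rotenone 25 μM or NMDA 250 μM for 24 h; viability by MTT; two-way ANOVA with Bonferroni post hoc test.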

[11] = Toxicity in Zebrafish embryos assessed as morphological abnormality by observing enlarged volume of heart at 10 uM incubated for 5 days by Teratogenic test; format: tissue-based, Danio rerio; details: in vivo, 120 h, time 5 day; method in brief: as §2
[12] = Thermodynamic solubility of the compound in KH2PO4/NaOH buffer at pH 6.8 incubated for 24 hrs; format: physicochemical; details: read-out: Therm_solubility; method in brief: as §1
[13] = system: PC-12; experiment: Cytotoxicity against rat PC12 cells assessed as reduction in cell viability at <5 uM incubated for 24 hrs by MTT assay; format: toxicity, cell-based; details: pc-12, 24 h
[14] = system: PC-12; experiment: Cytotoxicity against rat PC12 cells assessed as reduction in cell viability at <1 uM incubated for 24 hrs by MTT assay; format: toxicity, cell-based; details: pc-12, 24 h
[15] = Toxicity in Zebrafish embryos assessed as morphological abnormality by observing poor pigmentation at 10 uM incubated for 5 days by Teratogenic test; parameters: species or system Danio rerio, Embryo; details: in vivo, 120 h, time 5 day; method in brief: as §2
[16] = Toxicity in Zebrafish embryos assessed as morphological abnormality by observing oedema at 10 uM incubated for 5 days by Teratogenic test; parameters: species or system Danio rerio, Embryo; details: in vivo, 120 h, time 5 day; method in brief: as §2
[17] = Toxicity in Zebrafish embryos assessed as morphological abnormality by observing inflated swim bladder at 10 uM incubated for 5 days by Teratogenic test; format: tissue-based, Danio rerio, Embryo; details: in vivo, 120 h, time 5 day; method in brief: as §2
[18] = system: PC-12; experiment: Neuroprotective activity in rat PC12 cells assessed as induction of NGF-mediated neurite outgrowth at 0.5 uM by neurite outgrowth assay (Rvb=26 +/- 4%); format: functional; method in brief: as §3

Chain of Sigma non-opioid intracellular receptor 1 (Q99720 whole entry): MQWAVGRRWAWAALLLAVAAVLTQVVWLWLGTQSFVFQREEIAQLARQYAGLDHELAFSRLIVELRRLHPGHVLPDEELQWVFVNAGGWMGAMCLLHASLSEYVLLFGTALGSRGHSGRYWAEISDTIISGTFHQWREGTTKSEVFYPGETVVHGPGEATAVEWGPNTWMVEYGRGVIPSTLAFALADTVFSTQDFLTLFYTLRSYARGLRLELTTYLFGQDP
Chain of Sigma intracellular receptor 2 (Q5BJF2 whole entry): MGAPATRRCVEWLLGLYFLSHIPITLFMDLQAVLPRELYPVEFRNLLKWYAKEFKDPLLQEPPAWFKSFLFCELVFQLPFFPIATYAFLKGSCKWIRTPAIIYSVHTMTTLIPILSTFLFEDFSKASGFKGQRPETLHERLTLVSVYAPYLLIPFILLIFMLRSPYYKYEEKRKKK

| Compound | Activity [1] [%] | solubility thermodynamic at 24 h [2] [µg/mL] | Activity [3] [%] | logP [4] | Ki [5] [nM] | Activity [6] | Activity [7] | pKa [8] | Activity [9] | Activity [10] | Activity [11] | solubility thermodynamic at 24 h [12] [µg/mL] | Activity [13] | Activity [14] | Activity [15] | Activity [16] | Activity [17] | Activity [18] [%] |
| --- | --- | --- | --- | --- | --- | --- | --- | --- | --- | --- | --- | --- | --- | --- | --- | --- | --- | --- |
| c1ccc(CC2CCN(CCCOc3ccccc3)CC2)cc1 | > 95 | 2800 (≈ 9.05 mM) | 68 | 4.38 | 88 | Non-Toxic | Non-Toxic | 9.26 | Dose-Dependent Effect | inactive | Toxic | 2800 (≈ 9.05 mM) | Non-Toxic | – | – | – | – | – |
| c1ccc(CC2CCN(CCOc3ccccc3)CC2)cc1 | > 95 | 7800 (≈ 26.4 mM) | 65 | 4 | 72 | Non-Toxic | Non-Toxic | 8.56 | Dose-Dependent Effect | inactive | 100% | 7800 (≈ 26.4 mM) | – | Non-Toxic | Toxic | Toxic | Toxic | 37 |
